This note sets out measurements from ChEMBL document CHEMBL4004822, “Thienopyrimidinone Based Sirtuin-2 (SIRT2)-Selective Inhibitors Bind in the Ligand Induced Selectivity Pocket” (J Med Chem, 2017).

This assay deals with T1, NAD-dependent protein deacetylase sirtuin-2 (Homo sapiens) (UniProt Q8IXJ6).
T1 sequence (whole entry): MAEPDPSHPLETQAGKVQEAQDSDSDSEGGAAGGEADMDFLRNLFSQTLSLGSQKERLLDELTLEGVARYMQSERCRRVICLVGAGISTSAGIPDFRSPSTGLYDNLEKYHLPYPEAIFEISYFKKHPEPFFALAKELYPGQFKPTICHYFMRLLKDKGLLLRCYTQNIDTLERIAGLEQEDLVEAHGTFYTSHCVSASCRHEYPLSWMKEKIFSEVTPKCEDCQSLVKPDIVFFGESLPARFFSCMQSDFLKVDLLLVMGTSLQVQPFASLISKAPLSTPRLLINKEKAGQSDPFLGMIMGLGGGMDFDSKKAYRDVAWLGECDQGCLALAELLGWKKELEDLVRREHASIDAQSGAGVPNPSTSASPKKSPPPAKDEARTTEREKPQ
Description: Inhibition of recombinant human C-terminal His-tagged SIRT2 (50 to 389 end residues) expressed in Escherichia coli at 10 uM using p53 derived (379 to 382 residues) fluorogenic peptide substrate RHKK(Ac)-AMC preincubated for 10 mins followed by substrate addition in presence of NAD+ by fluorescence assay relative to control. In outline:
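Two-step fluorogenic assay with p53 379–382 RHKK(Ac)-AMC. Compound (from 10 mM DMSO stock) preincubated ~10 min with human SIRT before substrate addition. Developer then releases fluorophore, read at ex 360/em 460 nm.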

By inhibition is commonly meant the relative decrease from the control value, in per cent.

Turning to `COc1ccccc1NC1CCc2c(sc3ncn(Cc4c(OC)ccc5ccccc45)c(=O)c23)C1` (stereo not drawn), the inhibition was determined as 29%.

As to `COc1cccc(NC2CCc3c(sc4ncn(Cc5ccc(OC)c6ccccc56)c(=O)c34)C2)c1` (stereo not drawn), the inhibition is 25%.

Take `COc1cccc(CNC2CCc3c(sc4ncn(Cc5cccc6cccnc56)c(=O)c34)C2)c1` (stereo not drawn): the inhibition came to 78%. The value for `COc1cccc(Cn2cnc3sc4c(c3c2=O)CCC(NCC2CCCCC2)C4)c1` (stereo not drawn) was 62%; that for `Cc1nn(C)c(C)c1CNC1CCc2c(sc3ncn(Cc4cccc5cccnc45)c(=O)c23)C1` (stereo not drawn) was 74%.

As for `COc1ccccc1NC1CCc2c(sc3ncn(Cc4cccc5ccccc45)c(=O)c23)C1` (stereo not drawn), the inhibition was 22%. `O=c1c2c3c(sc2ncn1Cc1cccc2cccnc12)CC(NCC1CCCO1)CC3` (stereo not drawn): the inhibition turned out to be 58%. On to `COc1ccc2ccccc2c1Cn1cnc2sc3c(c2c1=O)CCC(NC1CCc2ccccc21)C3` (stereo not drawn), for which the inhibition came to 59%. To `COc1ccccc1CCNC1CCc2c(sc3ncn(Cc4ccc(OC)c5ccccc45)c(=O)c23)C1` (stereo not drawn) belongs 69%; to `COc1ccc(Cn2cnc3sc4c(c3c2=O)CCC(NCc2cccs2)C4)c2ccccc12` (stereo not drawn), 71%; to `O=c1c2c3c(sc2ncn1Cc1cccc(-c2ccccc2)c1)CC(NCc1cccc(F)c1)CC3` (stereo not drawn), 63%. To `COc1ccc(Cn2cnc3sc4c(c3c2=O)CCC(NCCN2CCOCC2)C4)c2ccccc12` (stereo not drawn) belongs 76%.

On to `COc1ccccc1Cn1cnc2sc3c(c2c1=O)CCC(NCC1CCCO1)C3` (stereo not drawn), for which the inhibition was determined as 27%. Turning to `COc1ccc2ccccc2c1Cn1cnc2sc3c(c2c1=O)CCC(NC1CCCc2ccccc21)C3` (stereo not drawn), the inhibition stood at 34%. For `COCCNC1CCc2c(sc3ncn(Cc4cccc5ccccc45)c(=O)c23)C1` (stereo not drawn), the inhibition came to 35%. The value for `O=c1c2c3c(sc2ncn1Cc1cccc2ccccc12)CC(NCc1ccc(Cl)cc1)CC3` (stereo not drawn) was 64%. Consider `COc1ccccc1Cn1cnc2sc3c(c2c1=O)CCC(NCc1ccco1)C3` (stereo not drawn), for which the inhibition was determined as 43%. To `COc1cccc(NC2CCc3c(sc4ncn(Cc5cccc6cccnc56)c(=O)c34)C2)c1` (stereo not drawn) belongs 67%; to `O=c1c2c3c(sc2ncn1Cc1cccc2cccnc12)CC(NCCN1CCOCC1)CC3` (stereo not drawn), 53%; to `COc1ccc2ccccc2c1Cn1cnc2sc3c(c2c1=O)CCC(NCc1ccccc1Cl)C3` (stereo not drawn), 40%. In the case of `COc1ccc(Cn2cnc3sc4c(c3c2=O)CCC(Nc2ccc3c(c2)OCO3)C4)c2ccccc12` (stereo not drawn), the inhibition turned out to be 38%. To `Cc1noc(C)c1CNC1CCc2c(sc3ncn(Cc4ccc5ccccc5c4)c(=O)c23)C1` (stereo not drawn) belongs 67%; to `O=c1c2c3c(sc2ncn1Cc1cccc2ccccc12)CC(NCC1CCOC1)CC3` (stereo not drawn), 72%. On to `COc1cccc(NC2CCc3c(sc4ncn(Cc5cccc6ccccc56)c(=O)c34)C2)c1` (stereo not drawn), for which the inhibition stood at 46%. `COc1ccc(Cn2cnc3sc4c(c3c2=O)CCC(NCC2CCOC2)C4)c2ccccc12` (stereo not drawn): the inhibition was found to be 70%.

For the compound `O=c1c2c3c(sc2ncn1Cc1cccc(-c2ccccc2)c1)CC(NC1CCc2ccccc21)CC3` (stereo not drawn), the inhibition was determined as 45%. As for `O=c1c2c3c(sc2ncn1Cc1ccccc1)CC(NCc1cccnc1)CC3` (stereo not drawn), the inhibition turned out to be 42%. To `COc1ccc(CNC2CCc3c(sc4ncn(Cc5ccccc5)c(=O)c34)C2)cc1` (stereo not drawn) belongs 45%. On to `COc1ccc(CNC2CCc3c(sc4ncn(Cc5ccccc5OC)c(=O)c34)C2)cc1` (stereo not drawn), for which the inhibition is 67%.

Take `COc1cccc(CNC2CCc3c(sc4ncn(Cc5cccc(OC)c5)c(=O)c34)C2)c1` (stereo not drawn): the inhibition was found to be 58%. The value for `COc1cccc(Cn2cnc3sc4c(c3c2=O)CCC(NCCc2ccncc2)C4)c1` (stereo not drawn) was 39%; that for `O=c1c2c3c(sc2ncn1Cc1ccc2ccccc2c1)CC(NCc1cccs1)CC3` (stereo not drawn) was 62%; that for `O=c1c2c3c(sc2ncn1Cc1ccccc1)CC(NCCc1cccnc1)CC3` (stereo not drawn) was 27%. The value for `COc1ccc2ccccc2c1Cn1cnc2sc(CCNCC3CCOC3)c(C)c2c1=O` (stereo not drawn) was 65%; that for `COc1ccc2ccccc2c1Cn1cnc2sc3c(c2c1=O)CCC(NCc1ccc(C#N)cc1)C3` (stereo not drawn) was 75%.

As to `COc1ccc(CNC2CCc3c(sc4ncn(Cc5cccc(OC)c5)c(=O)c34)C2)cc1` (stereo not drawn), the inhibition was found to be 71%. Regarding `O=c1c2c3c(sc2ncn1Cc1cccc2ccccc12)CC(NCc1cccs1)CC3` (stereo not drawn), the inhibition amounted to 54%.

With `COc1cccc(Cn2cnc3sc4c(c3c2=O)CCC(NCC2CCCO2)C4)c1` (stereo not drawn), the inhibition was determined as 3%.

As for `COc1ccc(NC2CCc3c(sc4ncn(Cc5ccc(OC)c6ccccc56)c(=O)c34)C2)cc1` (stereo not drawn), the inhibition turned out to be 41%. Turning to `COc1cccc(CNC2CCc3c(sc4ncn(Cc5ccccc5)c(=O)c34)C2)c1` (stereo not drawn), the inhibition came out at 48%. As for `O=c1c2c3c(sc2ncn1Cc1cccc(-c2ccccc2)c1)CC(NCc1ccccc1Cl)CC3` (stereo not drawn), the inhibition is 39%. Take `COc1ccccc1CNC1CCc2c(sc3ncn(Cc4ccccc4)c(=O)c23)C1` (stereo not drawn): the inhibition came out at 46%. As to `CC(=O)NCCNC1CCc2c(sc3ncn(Cc4cccc5cccnc45)c(=O)c23)C1` (stereo not drawn), the inhibition worked out at 28%.

For the compound `COc1ccc(Cn2cnc3sc4c(c3c2=O)CCC(NCc2cccc(F)c2)C4)c2ccccc12` (stereo not drawn), the inhibition was found to be 59%.

For the compound `COc1ccccc1CCNC1CCc2c(sc3ncn(Cc4cccc(-c5ccccc5)c4)c(=O)c23)C1` (stereo not drawn), the inhibition was 65%. The value for `Cc1nn(C)c(C)c1CNC1CCc2c(sc3ncn(Cc4ccccc4)c(=O)c23)C1` (stereo not drawn) was 32%. On to `O=c1c2c3c(sc2ncn1Cc1ccccc1)CC(NCc1cncnc1)CC3` (stereo not drawn), for which the inhibition came out at 18%. The value for `O=c1c2c3c(sc2ncn1Cc1ccc2ccccc2c1)CC(NC1CCc2ccccc21)CC3` (stereo not drawn) was 60%. To `O=c1c2c3c(sc2ncn1Cc1cccc(-c2ccccc2)c1)CC(NCc1cccs1)CC3` (stereo not drawn) belongs 66%; to `COc1cccc(NC2CCc3c(sc4ncn(Cc5ccc6ccccc6c5)c(=O)c34)C2)c1` (stereo not drawn), 37%; to `O=c1c2c3c(sc2ncn1Cc1ccccc1)CC(NCc1ccccc1)CC3` (stereo not drawn), 57%.

Take `O=c1c2c3c(sc2ncn1Cc1ccccc1)CC(NCc1ccccc1Cl)CC3` (stereo not drawn): the inhibition was found to be 67%. Regarding `COc1cccc(Cn2cnc3sc4c(c3c2=O)CCC(NCc2ccncc2)C4)c1` (stereo not drawn), the inhibition amounted to 59%. Take `COc1ccc(Cn2cnc3sc4c(c3c2=O)CCC(NCc2ccccc2F)C4)c2ccccc12` (stereo not drawn): the inhibition was 71%. Take `O=c1c2c3c(sc2ncn1Cc1ccc2ccccc2c1)CC(NC1CCCc2ccccc21)CC3` (stereo not drawn): the inhibition amounted to 37%.

Consider `CC(=O)NCCNC1CCc2c(sc3ncn(Cc4cccc5ccccc45)c(=O)c23)C1` (stereo not drawn), for which the inhibition was 28%. With `O=c1c2c3c(sc2ncn1Cc1ccc2ccccc2c1)CC(NCCN1CCCC1)CC3` (stereo not drawn), the inhibition is 52%. Turning to `O=c1c2c3c(sc2ncn1Cc1cccc2ccccc12)CC(Nc1ccc(F)cc1)CC3` (stereo not drawn), the inhibition was 50%. To `N#Cc1ccc(CNC2CCc3c(sc4ncn(Cc5ccc6ccccc6c5)c(=O)c34)C2)cc1` (stereo not drawn) belongs 67%; to `O=c1c2c3c(sc2ncn1Cc1cccc2ccccc12)CC(NC1CCCc2ccccc21)CC3` (stereo not drawn), 51%. With `O=c1c2c3c(sc2ncn1Cc1cccc2cccnc12)CC(NCc1cncnc1)CC3` (stereo not drawn), the inhibition turned out to be 75%. To `Cc1cccc(NC2CCc3c(sc4ncn(Cc5cccc6ccccc56)c(=O)c34)C2)c1` (stereo not drawn) belongs 41%; to `COc1cccc(Cn2cnc3sc4c(c3c2=O)CCC(NCc2ccccc2Cl)C4)c1` (stereo not drawn), 68%; to `COc1ccc2ccccc2c1Cn1cnc2sc3c(c2c1=O)CCC(NCc1cccc(Cl)c1)C3` (stereo not drawn), 50%. Consider `O=c1c2c3c(sc2ncn1Cc1cccc2ccccc12)CC(NCc1ccccc1Cl)CC3` (stereo not drawn), for which the inhibition amounted to 46%.

As to `Cc1cccc(NC2CCc3c(sc4ncn(Cc5cccc(-c6ccccc6)c5)c(=O)c34)C2)c1` (stereo not drawn), the inhibition amounted to 28%. In the case of `COc1cccc(Cn2cnc3sc4c(c3c2=O)CCC(NCc2cncnc2)C4)c1` (stereo not drawn), the inhibition turned out to be 18%. The value for `O=c1c2c3c(sc2ncn1Cc1ccccc1)CC(NCc1ccccn1)CC3` (stereo not drawn) was 26%; that for `COc1ccccc1CCNC1CCc2c(sc3ncn(Cc4cccc5cccnc45)c(=O)c23)C1` (stereo not drawn) was 63%. The value for `COc1ccc(Cn2cnc3sc4c(c3c2=O)CCC(Nc2ccc(C)cc2)C4)c2ccccc12` (stereo not drawn) was 35%; that for `COCCNC1CCc2c(sc3ncn(Cc4ccc5ccccc5c4)c(=O)c23)C1` (stereo not drawn) was 45%.

Regarding `COc1ccc(Cn2cnc3sc4c(c3c2=O)CCC(Nc2ccc(F)cc2)C4)c2ccccc12` (stereo not drawn), the inhibition was found to be 56%. Regarding `O=c1c2c3c(sc2ncn1Cc1cccc(-c2ccccc2)c1)CC(NCc1cccc(Cl)c1)CC3` (stereo not drawn), the inhibition is 43%.

As for `O=c1c2c3c(sc2ncn1Cc1ccc2ccccc2c1)CC(NCC1CCOC1)CC3` (stereo not drawn), the inhibition is 58%.

With `Cc1noc(C)c1CNC1CCc2c(sc3ncn(Cc4cccc(-c5ccccc5)c4)c(=O)c23)C1` (stereo not drawn), the inhibition was 60%.

With `O=c1c2c3c(sc2ncn1Cc1cccc2cccnc12)CC(Nc1ccc2c(c1)OCO2)CC3` (stereo not drawn), the inhibition came to 76%. To `O=c1c2c3c(sc2ncn1Cc1ccccc1)CC(NCC1CCCCC1)CC3` (stereo not drawn) belongs 56%; to `O=c1c2c3c(sc2ncn1Cc1cccc2cccnc12)CC(NC1CCOCC1)CC3` (stereo not drawn), 51%.
